≈ marks a conversion by molar mass, not a printed value.
Tests used:
Type in all cases: functional
Staphylococcus aureus [1] = assay: Antimicrobial activity against vancomycin-susceptible Staphylococcus aureus assessed as growth inhibition at MIC; parameters: scale not given: the % may be the effect or the level left
Staphylococcus aureus [2] = assay: Antimicrobial activity against SCCmec type III vancomycin-intermediate Staphylococcus aureus isolate gz06051 by agar dilution method
Outline: (§1)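 Agar-dilution MICs were measured on a subset of 200 blood MRSA isolates from China. Agents: oxacillin, rifampin, gentamicin, levofloxacin, erythromycin, vancomycin, teicoplanin, tigecycline, ceftobiprole and linezolid. Phenotype came from the PAP-AUC ratio of each isolate to S. aureus Mu3 (VSSA <0.9; hVISA 0.9 to 1.3; VISA ≥1.3), read on BHI agar with 0 to 8.0 mg/liter vancomycin after 48 h at 35°C.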

Staphylococcus aureus [3] = assay: Antimicrobial activity against heterogeneous vancomycin-intermediate Staphylococcus aureus assessed as susceptible isolates by agar dilution method
Outline: (§2)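 MICs by agar dilution for all 200 MRSA blood isolates (oxacillin, rifampin, gentamicin, levofloxacin, erythromycin, vancomycin, teicoplanin, tigecycline, ceftobiprole, linezolid). Isolates were grouped by PAP-AUC ratio against S. aureus Mu3: below 0.9 VSSA, 0.9 to 1.3 hVISA, 1.3 or more VISA.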

Staphylococcus aureus [4] = assay: Antimicrobial activity against SCCmec type II vancomycin-intermediate Staphylococcus aureus isolate b2k4781 by agar dilution method; outline: as §1
Staphylococcus aureus [5] = assay: Antimicrobial activity against heterogeneous vancomycin-intermediate Staphylococcus aureus assessed as growth inhibition at 2 times MIC; parameters: scale not given: the % may be the effect or the level left
Staphylococcus aureus [6] = assay: Antimicrobial activity against SCCmec type III vancomycin-intermediate Staphylococcus aureus isolate b3k5923 by agar dilution method; outline: as §1
Staphylococcus aureus [7] = assay: Antimicrobial activity against vancomycin-susceptible Staphylococcus aureus assessed as growth inhibition at 4 times MIC; parameters: scale not given: the % may be the effect or the level left
Staphylococcus aureus [8] = assay: Antimicrobial activity against SCCmec type III vancomycin-intermediate Staphylococcus aureus isolate b6k1642 by agar dilution method; outline: as §1
Staphylococcus aureus [9] = assay: Antimicrobial activity against SCCmec type III vancomycin-intermediate Staphylococcus aureus isolate gz07030 by agar dilution method; outline: as §1
Staphylococcus aureus [10] = assay: Antimicrobial activity against SCCmec type III vancomycin-intermediate Staphylococcus aureus isolate 15b52 by agar dilution method; outline: as §1
Staphylococcus aureus [11] = assay: Antimicrobial activity against SCCmec type III vancomycin-intermediate Staphylococcus aureus isolate gz06040 by agar dilution method; outline: as §1
Staphylococcus aureus [12] = assay: Antimicrobial activity against heterogeneous vancomycin-intermediate Staphylococcus aureus assessed as growth inhibition at 0.5 times MIC; parameters: scale not given: the % may be the effect or the level left
Staphylococcus aureus [13] = assay: Antimicrobial activity against heterogeneous vancomycin-intermediate Staphylococcus aureus assessed as growth inhibition at 0.125 times MIC; parameters: scale not given: the % may be the effect or the level left
Staphylococcus aureus [14] = assay: Antimicrobial activity against heterogeneous vancomycin-intermediate Staphylococcus aureus assessed as growth inhibition at 16 times MIC; parameters: scale not given: the % may be the effect or the level left
Staphylococcus aureus [15] = assay: Antimicrobial activity against vancomycin-susceptible Staphylococcus aureus assessed as growth inhibition at 2 times MIC; parameters: scale not given: the % may be the effect or the level left
Staphylococcus aureus [16] = assay: Antimicrobial activity against SCCmec type III vancomycin-intermediate Staphylococcus aureus isolate 11b091 by agar dilution method; outline: as §1
Staphylococcus aureus [17] = assay: Antimicrobial activity against vancomycin-intermediate Staphylococcus aureus by agar dilution method; outline: as §1
Staphylococcus aureus [18] = assay: Antimicrobial activity against SCCmec type III vancomycin-intermediate Staphylococcus aureus isolate 5zjsau3 by agar dilution method; outline: as §1
Staphylococcus aureus [19] = assay: Antimicrobial activity against vancomycin-susceptible Staphylococcus aureus assessed as growth inhibition at 0.5 times MIC; parameters: scale not given: the % may be the effect or the level left
Staphylococcus aureus [20] = assay: Antimicrobial activity against SCCmec type III vancomycin-intermediate Staphylococcus aureus isolate xa07029 by agar dilution method; outline: as §1
Staphylococcus aureus [21] = assay: Antimicrobial activity against SCCmec type III vancomycin-intermediate Staphylococcus aureus isolate b4k6307 by agar dilution method; outline: as §1
Staphylococcus aureus [22] = assay: Antimicrobial activity against vancomycin-susceptible Staphylococcus aureus assessed as growth inhibition at 0.125 times MIC; parameters: scale not given: the % may be the effect or the level left
Staphylococcus aureus [23] = assay: Antimicrobial activity against SCCmec type III vancomycin-intermediate Staphylococcus aureus isolate b6k7974 by agar dilution method; outline: as §1
Staphylococcus aureus [24] = assay: Antimicrobial activity against SCCmec type II vancomycin-intermediate Staphylococcus aureus isolate 4sy32 by agar dilution method; outline: as §1
Staphylococcus aureus [25] = assay: Antimicrobial activity against SCCmec type III vancomycin-intermediate Staphylococcus aureus isolate b3k2345 by agar dilution method; outline: as §1
Staphylococcus aureus [26] = assay: Antimicrobial activity against SCCmec type III vancomycin-intermediate Staphylococcus aureus isolate gs07022 by agar dilution method; outline: as §1
Staphylococcus aureus [27] = assay: Antimicrobial activity against SCCmec type II vancomycin-intermediate Staphylococcus aureus isolate 6zjsau7 by agar dilution method; outline: as §1
Staphylococcus aureus [28] = assay: Antimicrobial activity against heterogeneous vancomycin-intermediate Staphylococcus aureus assessed as intermediate isolates by agar dilution method; outline: as §2
Staphylococcus aureus [29] = assay: Antimicrobial activity against SCCmec type II vancomycin-intermediate Staphylococcus aureus isolate 07b63 by agar dilution method; outline: as §1
Staphylococcus aureus [30] = assay: Antimicrobial activity against SCCmec type II vancomycin-intermediate Staphylococcus aureus isolate sh06024 by agar dilution method; outline: as §1
Staphylococcus aureus [31] = assay: Antimicrobial activity against heterogeneous vancomycin-intermediate Staphylococcus aureus assessed as growth inhibition at 4 times MIC; parameters: scale not given: the % may be the effect or the level left
Staphylococcus aureus [32] = assay: Antimicrobial activity against heterogeneous vancomycin-susceptible Staphylococcus aureus assessed as susceptible isolates by agar dilution method; outline: as §2
Staphylococcus aureus [33] = assay: Antimicrobial activity against heterogeneous vancomycin-intermediate Staphylococcus aureus by agar dilution method; outline: as §1
Staphylococcus aureus [34] = assay: Antimicrobial activity against SCCmec type III vancomycin-intermediate Staphylococcus aureus isolate zj07028 by agar dilution method; outline: as §1
Staphylococcus aureus [35] = assay: Antimicrobial activity against SCCmec type III vancomycin-intermediate Staphylococcus aureus isolate 13b16 by agar dilution method; outline: as §1
Staphylococcus aureus [36] = assay: Antimicrobial activity against vancomycin-susceptible Staphylococcus aureus assessed as growth inhibition at 0.25 times MIC; parameters: scale not given: the % may be the effect or the level left
Staphylococcus aureus [37] = assay: Antimicrobial activity against heterogeneous vancomycin-intermediate Staphylococcus aureus assessed as growth inhibition at 0.25 times MIC; parameters: scale not given: the % may be the effect or the level left
Staphylococcus aureus [38] = assay: Antimicrobial activity against vancomycin-susceptible Staphylococcus aureus by agar dilution method; outline: as §1
Staphylococcus aureus [39] = assay: Antimicrobial activity against heterogeneous vancomycin-susceptible Staphylococcus aureus assessed as intermediate isolates by agar dilution method
Staphylococcus aureus [40] = assay: Antimicrobial activity against heterogeneous vancomycin-intermediate Staphylococcus aureus assessed as growth inhibition at MIC; parameters: scale not given: the % may be the effect or the level left
Staphylococcus aureus [41] = assay: Antimicrobial activity against SCCmec type IV vancomycin-intermediate Staphylococcus aureus isolate 06b41 by agar dilution method; outline: as §1
Staphylococcus aureus [42] = assay: Antimicrobial activity against SCCmec type II vancomycin-intermediate Staphylococcus aureus isolate 4sy39 by agar dilution method; outline: as §1
Staphylococcus aureus [43] = assay: Antimicrobial activity against SCCmec type III vancomycin-intermediate Staphylococcus aureus isolate sh07043 by agar dilution method; outline: as §1
Staphylococcus aureus [44] = assay: Antimicrobial activity against vancomycin-susceptible Staphylococcus aureus assessed as growth inhibition at 16 times MIC; parameters: scale not given: the % may be the effect or the level left
Staphylococcus aureus [45] = assay: Antimicrobial activity against SCCmec type III vancomycin-intermediate Staphylococcus aureus isolate bd4768 by agar dilution method; outline: as §1
Staphylococcus aureus [46] = assay: Antimicrobial activity against SCCmec type III vancomycin-intermediate Staphylococcus aureus isolate b5k3529 by agar dilution method; outline: as §1
Staphylococcus aureus [47] = assay: Antimicrobial activity against SCCmec type III vancomycin-intermediate Staphylococcus aureus isolate b2k3421 by agar dilution method; outline: as §1
Staphylococcus aureus [48] = assay: Antimicrobial activity against SCCmec type III vancomycin-intermediate Staphylococcus aureus isolate b5k3578 by agar dilution method; outline: as §1

## CN(C)c1cc(NC(=O)CNC(C)(C)C)c(O)c2c1C[C@H]1C[C@H]3[C@H](N(C)C)C(O)=C(C(N)=O)C(=O)[C@@]3(O)C(O)=C1C2=O [TIGECYCLINE]
Staphylococcus aureus [1]
  Activity: 100%
Staphylococcus aureus [2]
  MIC: 0.25 µg/mL (≈ 0.427 µM)
Staphylococcus aureus [3]
  Activity: 100%
Staphylococcus aureus [4]
  MIC: 0.125 µg/mL (≈ 0.213 µM)
Staphylococcus aureus [5]
  Activity: 100%
Staphylococcus aureus [6]
  MIC: 0.032 µg/mL (≈ 0.0546 µM)
Staphylococcus aureus [7]
  Activity: 100%
Staphylococcus aureus [8]
  MIC: 0.25 µg/mL (≈ 0.427 µM)
Staphylococcus aureus [9]
  MIC: 0.125 µg/mL (≈ 0.213 µM)
Staphylococcus aureus [10]
  MIC: 0.25 µg/mL (≈ 0.427 µM)
Staphylococcus aureus [11]
  MIC: 0.125 µg/mL (≈ 0.213 µM)
Staphylococcus aureus [12]
  Activity: 100%
Staphylococcus aureus [13]
  Activity: 44.4%
Staphylococcus aureus [14]
  Activity: 100%
Staphylococcus aureus [15]
  Activity: 100%
Staphylococcus aureus [16]
  MIC: 0.125 µg/mL (≈ 0.213 µM)
Staphylococcus aureus [17]
  MIC: 0.25 µg/mL (≈ 0.427 µM)
Staphylococcus aureus [18]
  MIC: 0.25 µg/mL (≈ 0.427 µM)
Staphylococcus aureus [19]
  Activity: 100%
Staphylococcus aureus [20]
  MIC: 0.25 µg/mL (≈ 0.427 µM)
Staphylococcus aureus [21]
  MIC: 0.064 µg/mL (≈ 0.109 µM)
Staphylococcus aureus [22]
  Activity: 54.3%
Staphylococcus aureus [23]
  MIC: 0.25 µg/mL (≈ 0.427 µM)
Staphylococcus aureus [24]
  MIC: 0.25 µg/mL (≈ 0.427 µM)
Staphylococcus aureus [25]
  MIC: 0.064 µg/mL (≈ 0.109 µM)
Staphylococcus aureus [26]
  MIC: 0.25 µg/mL (≈ 0.427 µM)
Staphylococcus aureus [27]
  MIC: 0.25 µg/mL (≈ 0.427 µM)
Staphylococcus aureus [28]
  Activity: 0%
Staphylococcus aureus [29]
  MIC: 0.5 µg/mL (≈ 0.854 µM)
Staphylococcus aureus [30]
  MIC: 0.125 µg/mL (≈ 0.213 µM)
Staphylococcus aureus [31]
  Activity: 100%
Staphylococcus aureus [32]
  Activity: 100%
Staphylococcus aureus [33]
  MIC50: 0.25 µg/mL (≈ 0.427 µM)
  MIC90: 0.25 µg/mL (≈ 0.427 µM)
Staphylococcus aureus [34]
  MIC: 0.5 µg/mL (≈ 0.854 µM)
Staphylococcus aureus [35]
  MIC: 0.125 µg/mL (≈ 0.213 µM)
Staphylococcus aureus [36]
  Activity: 90.2%
Staphylococcus aureus [37]
  Activity: 92.6%
Staphylococcus aureus [38]
  MIC50: 0.125 µg/mL (≈ 0.213 µM)
  MIC90: 0.25 µg/mL (≈ 0.427 µM)
Staphylococcus aureus [39]
  Activity: 0%
Staphylococcus aureus [40]
  Activity: 100%
Staphylococcus aureus [41]
  MIC: 0.25 µg/mL (≈ 0.427 µM)
Staphylococcus aureus [42]
  MIC: 0.25 µg/mL (≈ 0.427 µM)
Staphylococcus aureus [43]
  MIC: 0.25 µg/mL (≈ 0.427 µM)
Staphylococcus aureus [44]
  Activity: 100%
Staphylococcus aureus [45]
  MIC: 0.125 µg/mL (≈ 0.213 µM)
Staphylococcus aureus [46]
  MIC: 0.125 µg/mL (≈ 0.213 µM)
Staphylococcus aureus [47]
  MIC: 0.125 µg/mL (≈ 0.213 µM)
Staphylococcus aureus [48]
  MIC: 0.25 µg/mL (≈ 0.427 µM)
